Data as given in ChEMBL document CHEMBL3853360, “Combined Interactions with I1-, I2-Imidazoline Binding Sites and α2-Adrenoceptors To Manage Opioid Addiction” (ACS Med Chem Lett, 2016).

Key:
[1] = molecular target: T1, Alpha-2B adrenergic receptor (Homo sapiens, UniProt P18089); test: Agonist activity at human alpha2b-AR expressed in CHO cells assessed as rate of acidification after 240 mins by cytosensor microphysiometric analysis; type: cell-based
T1 sequence (P18089 whole entry): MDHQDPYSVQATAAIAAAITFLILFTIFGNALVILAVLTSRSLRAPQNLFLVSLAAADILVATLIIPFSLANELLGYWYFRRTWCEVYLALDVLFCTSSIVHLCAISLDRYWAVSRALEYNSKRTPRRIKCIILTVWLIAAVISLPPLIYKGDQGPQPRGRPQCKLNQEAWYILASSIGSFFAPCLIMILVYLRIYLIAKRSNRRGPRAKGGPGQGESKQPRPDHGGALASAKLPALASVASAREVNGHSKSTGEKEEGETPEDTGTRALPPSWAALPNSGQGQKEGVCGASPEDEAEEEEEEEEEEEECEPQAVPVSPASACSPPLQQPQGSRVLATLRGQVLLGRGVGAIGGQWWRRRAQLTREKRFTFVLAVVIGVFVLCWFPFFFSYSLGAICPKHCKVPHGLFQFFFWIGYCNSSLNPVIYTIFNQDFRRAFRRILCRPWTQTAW
Summary of the method: (§1)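 Functional assay in CHO cells stably expressing a single human α2-AR subtype (α2A, α2B or α2C), read on a Cytosensor microphysiometer. Outputs are pEC50, intrinsic activity and, for antagonism, pKb. Intrinsic activity is expressed as a fraction of the full agonist (−)-noradrenaline, set at 1. Values are mean ± SEM of 3–5 separate experiments.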

[2] = molecular target: T2, Alpha-2C adrenergic receptor (Homo sapiens, UniProt P18825); test: Agonist activity at human alpha2c-AR expressed in CHO cells assessed as rate of acidification after 240 mins by cytosensor microphysiometric analysis; type: cell-based; summary of the method: as §1
T2 sequence (P18825 whole entry): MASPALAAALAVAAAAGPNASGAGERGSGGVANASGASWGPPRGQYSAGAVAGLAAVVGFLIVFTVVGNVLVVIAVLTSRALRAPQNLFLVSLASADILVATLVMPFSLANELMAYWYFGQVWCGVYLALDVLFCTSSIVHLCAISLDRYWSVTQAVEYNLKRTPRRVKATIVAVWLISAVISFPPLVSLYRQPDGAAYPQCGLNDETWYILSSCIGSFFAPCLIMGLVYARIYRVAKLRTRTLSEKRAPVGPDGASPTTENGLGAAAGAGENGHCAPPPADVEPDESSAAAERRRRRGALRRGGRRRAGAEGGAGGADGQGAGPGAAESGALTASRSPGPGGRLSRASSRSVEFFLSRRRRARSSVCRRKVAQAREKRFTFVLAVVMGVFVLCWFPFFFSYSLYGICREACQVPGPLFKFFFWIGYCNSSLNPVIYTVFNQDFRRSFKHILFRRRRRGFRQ

[3] = molecular target: T3, Alpha-2B adrenergic receptor (Homo sapiens) (UniProt P18089); test: Agonist activity at human alpha2b-AR expressed in CHO cells assessed as rate of acidification after 240 mins by cytosensor microphysiometric analysis relative to (-)-noradrenaline; type: cell-based; summary of the method: as §1
T3 sequence (whole entry): T1 sequence (P18089 whole entry)

[4] = molecular target: T4, Alpha-2C adrenergic receptor (Homo sapiens) (UniProt P18825); test: Agonist activity at human alpha2c-AR expressed in CHO cells assessed as rate of acidification after 240 mins by cytosensor microphysiometric analysis relative to (-)-noradrenaline; type: cell-based; summary of the method: as §1
T4 sequence (whole entry): T2 sequence (P18825 whole entry)

[5] = Reduction in morphine dependence expression in CD1 mouse assessed as inhibition of naloxone-precipitated jumping at 5 mg/kg, ip administered acutely 15 mins prior to naloxone challenge relative to control; type: functional, organism-based
[6] = Reduction in morphine dependence expression in CD1 mouse assessed as inhibition of naloxone-precipitated jumping at 10 mg/kg, ip administered acutely 15 mins prior to naloxone challenge relative to control; type: functional, organism-based
[7] = Reduction in morphine dependence expression in CD1 mouse assessed as inhibition of naloxone-precipitated rearing frequency at 5 mg/kg, ip administered acutely 15 mins prior to naloxone challenge relative to control; type: functional, organism-based
[8] = Reduction in morphine dependence expression in CD1 mouse assessed as inhibition of naloxone-precipitated forepaw tremor frequency at 10 mg/kg, ip administered acutely 15 mins prior to naloxone challenge relative to control; type: functional, organism-based
[9] = Reduction in morphine dependence expression in CD1 mouse assessed as inhibition of naloxone-precipitated teeth chattering frequency at 10 mg/kg, ip administered acutely 15 mins prior to naloxone challenge relative to control; type: functional, organism-based
Mus musculus [10] = test: Reduction in morphine dependence acquisition in CD1 mouse assessed as inhibition of naloxone-precipitated jumping at 5 to 10 mg/kg, ip administered 15 mins prior to each morphine challenge relative to control; type: functional
Summary of the method: (§2)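 Mice received i.p. test compound (5 or 10 mg/kg) 15 min before each of repeated morphine injections, with vehicle and morphine-only controls. Withdrawal was then precipitated with naloxone. Jumping frequency and somatic signs (rearing, forepaw tremor, teeth chattering; summed frequency) were scored and compared with the morphine group. Data are mean ± SEM of 6–10 animals.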

Mus musculus [11] = test: Reduction in morphine dependence acquisition in CD1 mouse assessed as inhibition of naloxone-precipitated rearing frequency at 5 to 10 mg/kg, ip administered 15 mins prior to each morphine challenge relative to control; type: functional; summary of the method: as §2
Mus musculus [12] = test: Reduction in morphine dependence acquisition in CD1 mouse assessed as inhibition of naloxone-precipitated forepaw tremor frequency at 5 to 10 mg/kg, ip administered 15 mins prior to each morphine challenge relative to control; type: functional; summary of the method: as §2

In the case of Cc1ccccc1NCC1=NCCN1, the EC50 [1] is reported as 3160 nM, the EC50 [2] is reported as 21.9 nM and the Intrinsic activity [3] is reported as 0.4. The Intrinsic activity [4] was 0.8, the inhibition [5] was 96% and the inhibition [6] was 98%. It also gave an inhibition [7] of 86%, an inhibition [8] of 93% and an inhibition [9] of 93%. The “inhibition (INH)” value (Mus musculus [10]) was 80%, the “inhibition (INH)” value (Mus musculus [11]) was 80% and the “inhibition (INH)” value (Mus musculus [12]) was 80%.
